The list is not random: actives were taken first. Their share in the collection is about 2.2%.
MEX-5 binding: MEX-5 zinc finger RNA-binding disruptors – biochemical, C. elegans, fluorescence polarization, MLPCN library, primary screen | activity score (negative = inhibition of binding), % at 10 µM | AID 1832, 2009 | Zinc finger protein mex-5 (Caenorhabditis elegans), Q9XUB2 | MEX-5/FITC-TCR2 RNA binding; active compounds read low | 300,000 compounds, 0.38% hits;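 active means inhibition past about -25% in most replicates, and total fluorescence under double the plate's negative control median, limit read from the data; inconclusive means replicates evenly split on the limit, or fluorescence at least double controls; inactive means too little inhibition in most replicates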;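 further: 0% = DMSO and -100% = 5 µM competing unlabeled TCR2 RNA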
VIM-2 inhibitor: VIM-2 metallo-beta-lactamase inhibitors, primary screen, biochemical, epi-absorbance readout, Pseudomonas aeruginosa enzyme; purified VIM-2, nitrocefin hydrolysis, epi-absorbance fluorescence; inhibition, % at 5.6 µM; 290,000 compounds, 0.89% hits; AID 1527, 2009;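 active means inhibition above the mean of all tested compounds plus 3 SD, cutoff set per screening run, cut at about 7.5% in these data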;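 further: red hydrolysis product quenches plate fluorescence so inhibitors raise well fluorescence; 0% = enzyme with DMSO and 100% = DMSO without enzyme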
IMP-1 inh-1: IMP-1 metallo-beta-lactamase inhibitors, primary screen, biochemical, epi-absorbance readout, Pseudomonas aeruginosa enzyme; metallo-beta-lactamase IMP-1 (Pseudomonas aeruginosa); purified IMP-1, nitrocefin hydrolysis, epi-absorbance fluorescence; inhibition, % at 5.6 µM; 290,000 compounds, 0.45% hits;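 active means inhibition above the mean plus 3 SD of all compounds in the same screening run, cut at about 4.5% in these data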;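 further: 0% = IMP-1 with DMSO and 100% = DMSO wells lacking enzyme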
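system = purified recombinant IMP-1 beta-lactamase | amount = 0.2 nM IMP-1, as dispensed | medium = HEPES buffer pH 7.1 with ZnSO4 and Brij 35 | times = 25 °C, 15 min preincubation, 25 min reaction | detection = plate fluorescence quenching by hydrolysis product, ex 480/em 530 nm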
EBV gp42 inh: Epstein-Barr virus gp42 inhibitors, primary screen, biochemical, uHTS, fluorescence polarization; Glycoprotein 42 (Epstein-Barr virus (strain AG876)), Q1HVG2; Fluorescence polarization binding assay, mP read-out; inhibition, % (tested at 21.74 µM); 220,000 compounds, 0.42% hits; AID 1085, 2008; in the data active means inhibition above about 50%
GLD-1 TGE inh: GLD-1/TGE RNA complex disruptors, primary screen, biochemical, fluorescence polarization | Female germline-specific tumor suppressor gld-1 (Caenorhabditis elegans), Q17339 | purified GLD-1 + fluorescein TGE RNA | inhibition, % at 5.96 µM | 320,000 compounds, 0.44% hits;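 active means percent inhibition above a per-plate cutoff, the plate mean of test compounds plus 3 SD, cut at about 30% in these data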;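 further: 0% = DMSO wells with GLD-1 and probe and 100% = wells lacking GLD-1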
Target sequence (Q17339 whole entry, looked up): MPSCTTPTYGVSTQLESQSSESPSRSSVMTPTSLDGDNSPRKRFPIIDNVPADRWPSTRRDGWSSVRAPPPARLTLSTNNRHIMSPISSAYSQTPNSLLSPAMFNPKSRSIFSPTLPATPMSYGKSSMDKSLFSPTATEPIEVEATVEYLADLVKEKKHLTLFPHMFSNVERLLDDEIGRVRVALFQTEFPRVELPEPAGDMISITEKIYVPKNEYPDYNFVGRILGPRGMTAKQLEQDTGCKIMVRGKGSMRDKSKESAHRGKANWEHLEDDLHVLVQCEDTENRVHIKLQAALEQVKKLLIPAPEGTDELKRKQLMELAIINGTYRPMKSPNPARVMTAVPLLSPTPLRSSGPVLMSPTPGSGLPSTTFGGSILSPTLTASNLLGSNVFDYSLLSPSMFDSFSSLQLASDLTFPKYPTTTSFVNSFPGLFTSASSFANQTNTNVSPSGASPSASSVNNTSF
Bcl-xL primary: inhibitors of human Bcl-xL, primary screen, biochemical, fluorescence polarization, HTS | Bcl-2-like protein 1 (Homo sapiens), Q07817 | GST-Bcl-xL / FITC-Bim BH3 peptide fluorescence polarization | inhibition, % at 10.9 µM | 320,000 compounds, 0.7% hits | AID 2129, 2009;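 active means inhibition above the mean of all tested compounds plus 3 SD, cutoff set per campaign, cut at about 30% in these data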;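 further: 0% = DMSO wells and 100% = unlabeled Bim-BH3 peptide competitor; inhibitors lower millipolarization by displacing the labeled peptide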
IMP-1 inh-2: IMP-1 metallo-beta-lactamase inhibitors, confirmation, selectivity assay for selective VIM-2 inhibitor project, biochemical, epi-absorbance readout, triplicate. shares compounds with VIM-2 inhibitor. purified IMP-1, nitrocefin hydrolysis, epi-absorbance fluorescence. inhibition, % at 5.6 µM. 1,300 tested, under 10 active. AID 1856, 2009; call rule not given here;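 further: 0% = enzyme with vehicle and 100% = vehicle without enzyme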
VIM-2 FRET inh: VIM-2 inhibitors in FRET format, confirmation, artefact control for selective VIM-2 inhibitor project, biochemical, epi-absorbance artifact exclusion. purified VIM-2, CCF2 FRET substrate hydrolysis. AID 1857, 2009. shares compounds with VIM-2 inhibitor. inhibition, % at 5.6 µM. 1,300 compounds, 23% hits;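 active means inhibition above the mean of all tested compounds plus 3 SD, cut at about 19% in these data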;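 further: 0% = VIM-2 plus DMSO and 100% = no enzyme wells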
TEM-1 counter: TEM-1 serine beta-lactamase inhibitors, counter-screen for VIM-2 inhibitor project, biochemical, epi-absorbance, HTS | shares compounds with VIM-2 inhibitor | Purified TEM-1, nitrocefin hydrolysis, epi-absorbance fluorescence | inhibition, % at 5.6 µM | 1,300 compounds, 3% hits | AID 1866, 2009;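 active means inhibition above that campaign's mean inhibition plus 3 SD, cut at about 0.46% in these data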;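 further: 0% = TEM-1 with DMSO and 100% = TEM-1 with 100 µM potassium clavulanate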
Target sequence (P62593 whole entry, looked up): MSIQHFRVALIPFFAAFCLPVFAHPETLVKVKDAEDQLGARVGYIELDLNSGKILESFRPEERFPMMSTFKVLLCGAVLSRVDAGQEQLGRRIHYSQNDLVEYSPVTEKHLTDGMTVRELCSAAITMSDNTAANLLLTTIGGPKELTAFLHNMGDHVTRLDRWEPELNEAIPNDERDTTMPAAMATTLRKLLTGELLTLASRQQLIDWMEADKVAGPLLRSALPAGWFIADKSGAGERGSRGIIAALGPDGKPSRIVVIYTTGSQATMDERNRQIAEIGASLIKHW
VIM-2 inh conf: VIM-2 metallo-beta-lactamase inhibitors, confirmation, biochemical, epi-absorbance, hits shared with IMP-1 screen; inhibition, % at 5.6 µM; 1,300 compounds, 96% hits; shares compounds with VIM-2 inhibitor; purified VIM-2, nitrocefin hydrolysis;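 active means inhibition of the VIM-2 beta-lactamase enzyme above about 11% from the earlier first-round screen, limit read from the data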;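 further: 0% = VIM-2 with DMSO and 100% = buffer wells without enzyme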
Starred values were filed as active, the others as inactive; ? = inconclusive; nt = no result given.

SMILES	MEX-5 binding	VIM-2 inhibitor	IMP-1 inh-1	EBV gp42 inh	GLD-1 TGE inh	Bcl-xL primary	others
COC(=O)C1=C(c2ccc(OC)cc2)OC(=O)C1(C)C	-1	0	-1	nt	6	2
CCN(C[C@H]1N[C@@](C)(C(=O)OC)[C@H]2C(=O)N(C)C(=O)[C@@H]12)C(=O)COC	nt	nt	nt	nt	1	nt
CN1CCN(CC(=O)Nc2c(C(=O)C3CC3)oc3ccccc23)CC1	2	21*	-4	-7	3	4	IMP-1 inh-2=-2;VIM-2 FRET inh=3;TEM-1 counter=-7;VIM-2 inh conf=36*
CCOc1ccc(CCNC(=O)c2ccc(=O)[nH]c2)cc1OCC	0	27*	-2	nt	0	2	IMP-1 inh-2=-2;VIM-2 FRET inh=-4;TEM-1 counter=-1;VIM-2 inh conf=2
Brc1ccc(CSc2ccc3nnc(-c4ccccn4)n3n2)cc1	0	25*	-3	0	-1	7	IMP-1 inh-2=-4;VIM-2 FRET inh=-4;TEM-1 counter=-7;VIM-2 inh conf=52*
CC(NC=O)c1nc2ccccc2n1CCc1ccccc1 (stereo not drawn)	-1	-1	-3	nt	5	-5
CCCCCCCC(=O)O	nt	nt	nt	nt	5	nt
Cc1ccc(-c2nn(C)c(=O)c3ccccc23)cc1S(=O)(=O)NCCN(C)C	3	37*	-3	-9	-4	0	IMP-1 inh-2=-4;VIM-2 FRET inh=-1;TEM-1 counter=-6;VIM-2 inh conf=51*
CCn1c2ccccc2c2nnc(SCCN3CCCCC3)nc21	0	19*	-4	nt	1	0	IMP-1 inh-2=-1;VIM-2 FRET inh=2;TEM-1 counter=-1;VIM-2 inh conf=22*
CCOc1cc(C2C(C#N)=C(N)Oc3n[nH]c(CC)c32)ccc1OCCN1CCOCC1 (stereo not drawn)	-1	13*	-2	-15	-3	1	IMP-1 inh-2=-2;VIM-2 FRET inh=2;TEM-1 counter=-5;VIM-2 inh conf=8.3*
O=C(COC(=O)c1nc(Cl)ccc1Cl)NCc1cccs1	-2	nt	nt	nt	4	0
C=CCN(CC=C)Cc1c(O)ccc2c1oc(=O)c1ccccc12	-2	17*	-2	nt	-3	13	IMP-1 inh-2=-3;VIM-2 FRET inh=-21;TEM-1 counter=-5;VIM-2 inh conf=44*
CCOc1ccc(N=C2NC(=O)S/C2=C\c2ccc(N(C)C)cc2)cc1	?	-2	1	54*	43*	70*
COC(=O)c1ccc2c(c1)NC(=O)c1ccccc1S2	0	-2	-2	nt	8	1
Cc1ccc(NC(=O)NCCN2CCN(C(=O)Nc3ccc(C)cc3)CC2)cc1	-2	-5	-3	nt	-7	2
O=C(COc1ccccc1[N+](=O)[O-])N(Cc1ccco1)C1CCS(=O)(=O)C1 (stereo not drawn)	1	0	0	nt	1	2
CCN1CCc2c(sc(NC(=O)c3ccc(S(=O)(=O)N4CCOCC4)cc3)c2C(=O)OC)C1	2	64*	-3	-4	-3	0	IMP-1 inh-2=-2;VIM-2 FRET inh=-2;TEM-1 counter=-4;VIM-2 inh conf=77*
ClC(Cl)(Cl)c1nc(N/N=C/c2ccncc2)c2ccccc2n1	0	34*	-4	-16	4	5	IMP-1 inh-2=-3;VIM-2 FRET inh=-4;TEM-1 counter=-6;VIM-2 inh conf=65*
COC(=O)C1=C(C)Nc2sc(C(N)=O)c(N)c2C1c1ccncc1 (stereo not drawn)	-1	4	0	-18	9	5
CC(OC(=O)COc1cccc2c1OC(C)(C)C2)C(=O)Nc1ccc(S(N)(=O)=O)cc1 (stereo not drawn)	-1	nt	nt	nt	4	1
Cc1ccc(S(=O)(=O)N2CCOC2CNC(=O)C(=O)NCCN(C)C)cc1 (stereo not drawn)	3	-3	-1	nt	-11	-1
CCN(C[C@H]1N[C@@](CC)(C(=O)OC)[C@H]2C(=O)N(C)C(=O)[C@@H]12)S(=O)(=O)c1ccccc1	nt	nt	nt	nt	-1	nt
Cc1cc(Nc2ccc(C)c(Br)c2)n2nc(C)nc2n1	1	14*	-4	3	-1	5	IMP-1 inh-2=-4;VIM-2 FRET inh=-2;TEM-1 counter=-7;VIM-2 inh conf=28*
NNC(=O)c1c(O)c2cccc3c2n(c1=O)CCC3	-2	7	-5	nt	0	-11
O=C(CCC(=O)N1CCN(c2ccc(Cl)c(Cl)c2)CC1)c1ccccc1	1	-1	1	nt	-1	-2
SMILES	MEX-5 binding	VIM-2 inhibitor	IMP-1 inh-1	EBV gp42 inh	GLD-1 TGE inh	Bcl-xL primary	others
O=c1cc(CSc2nnc(Nc3ccccc3F)s2)nc2sccn12	-1	2	-3	-21	4	-2
COCCCNC(=S)NNC(=O)c1cc(C2CC2)nc2ccccc12	-1	-7	-5	nt	nt	nt
C=C(C)Cn1c(-c2cccs2)n[nH]c1=S	1	48*	-1	-8	6	-17	IMP-1 inh-2=-4;VIM-2 FRET inh=71*;TEM-1 counter=-9;VIM-2 inh conf=53*
COc1ccc(C(=O)Nc2ccc(N3CCN(C)CC3)cc2)cc1[N+](=O)[O-]	0	34*	-4	10	-1	1	IMP-1 inh-2=-3;VIM-2 FRET inh=-1;TEM-1 counter=-7;VIM-2 inh conf=60*
O=C(Nc1ccccc1C(=O)Nc1ccncc1)c1cccc([N+](=O)[O-])c1	0	13*	-1	nt	0	5	IMP-1 inh-2=-3;VIM-2 FRET inh=-11;TEM-1 counter=-5;VIM-2 inh conf=25*
COc1ccc(NC(=O)CSc2c3c(nc4ccccc24)CCC3)c(OC)c1	2	-4	-3	-18	1	1
O=c1c2[nH]c3ccccc3c2ncn1CCCn1ccnc1	1	0	-3	3	0	2
Cc1ccc(N(C)S(=O)(=O)c2c[nH]c3ccc([N+](=O)[O-])cc23)cc1	1	-1	1	nt	5	0
CCCn1c(SCC(=O)N2CCN(CC)CC2)nc2c1c(=O)n(C)c(=O)n2C	1	52*	-1	nt	6	-2	IMP-1 inh-2=-4;VIM-2 FRET inh=1;TEM-1 counter=-6;VIM-2 inh conf=61*
Nc1c(S(=O)(=O)c2ccccc2)c2nc3ccccc3nc2n1CCN1CCOCC1	-4	-4	-3	14	-8	11
CCCc1cc(NCCCN(C)C)n2c(nc3ccccc32)c1C#N	0	21*	-2	nt	0	10	IMP-1 inh-2=0;VIM-2 FRET inh=0;TEM-1 counter=2.0*;VIM-2 inh conf=35*
CCc1ccc(NC(=O)C(C)Sc2nc(-c3ccco3)c(C#N)c(=O)[nH]2)cc1 (stereo not drawn)	-1	-1	-1	nt	16	23
COc1ccc(CCC(=O)Nc2nc(C)c(C(=O)N(C)C)s2)cc1	-3	-4	11*	nt	-3	6

Assay outcomes: PubChem BioAssay, several laboratories
